We go through 1 molecule from ChEMBL document CHEMBL4382192, “Discovery of a potent dual ALK and EGFR T790M inhibitor” (Eur J Med Chem, 2017).

Structures are written as SMILES.

Usually clearance stands for the rate of elimination divided by the concentration. Lower therefore signals inefficient removal.

Data set [1] deals with Aurora kinase C (Homo sapiens) (UniProt Q9UQB9). Description: Binding affinity to wild-type human full length AURKC (M1 to S275 residues) expressed in bacterial expression system assessed as residual binding level at 1 uM by Kinomescan method relative to control.
Data set [2] addresses Receptor tyrosine-protein kinase erbB-2 (Homo sapiens, UniProt P04626). Description: Binding affinity to wild-type human partial length ERBB2 (K646 to V1225 residues) expressed in mammalian expression system assessed as residual binding level at 1 uM by Kinomescan method relative to control.
The target of data set [3] is Serine/threonine-protein kinase NIM1 (Homo sapiens) (UniProt Q8IY84). Kind of data set: Binding affinity to wild-type human partial length NIM1 (Q44 to N355 residues) expressed in mammalian expression system assessed as residual binding level at 1 uM by Kinomescan method relative to control.
For data set [4], the target named is Ephrin type-A receptor 8 (Homo sapiens) (UniProt P29322). Description: Binding affinity to wild-type human partial length EPHA8 (Q608 to C920 residues) expressed in bacterial expression system assessed as residual binding level at 1 uM by Kinomescan method relative to control.
For data set [5], the target named is Serine/threonine-protein kinase Chk2 (Homo sapiens) (UniProt O96017). Description: Binding affinity to wild-type human partial length CHEK2 (S253 to E574 residues) expressed in bacterial expression system assessed as residual binding level at 1 uM by Kinomescan method relative to control.
The target of data set [6] is Mast/stem cell growth factor receptor Kit (Homo sapiens) (UniProt P10721). Kind of data set: Binding affinity to wild-type human partial length KIT (I571 to D952 residues) expressed in bacterial expression system assessed as residual binding level at 1 uM by Kinomescan method relative to control.
Data set [7] has as its target Tyrosine-protein kinase Srms (Homo sapiens) (UniProt Q9H3Y6). Kind of data set: Binding affinity to wild-type human partial length SRMS (L208 to P488 residues) expressed in mammalian expression system assessed as residual binding level at 1 uM by Kinomescan method relative to control.
Data set [8] addresses Citron Rho-interacting kinase (Homo sapiens) (UniProt O14578). Kind of data set: Binding affinity to wild-type human partial length CIT (M68 to E432 residues) expressed in bacterial expression system assessed as residual binding level at 1 uM by Kinomescan method relative to control.
A short description of data set [9]: Clearance in mouse at 2 mg/kg, iv. It is filed as ADME, organism-based. The following applies: in vivo.
The target of data set [10] is Serine/threonine-protein kinase MRCK gamma (Homo sapiens) (UniProt Q6DT37). Description: Binding affinity to wild-type human partial length DMPK2 (S46 to S408 residues) expressed in bacterial expression system assessed as residual binding level at 1 uM by Kinomescan method relative to control.
For data set [11], the target named is Proto-oncogene tyrosine-protein kinase Src (Homo sapiens) (UniProt P12931). Description: Binding affinity to wild-type human partial length SRC (L240 to L536 residues) expressed in bacterial expression system assessed as residual binding level at 1 uM by Kinomescan method relative to control.
Data set [12] concerns the target Serine/threonine-protein kinase 10 (Homo sapiens) (UniProt O94804). Kind of data set: Binding affinity to wild-type human partial length LOK (E16 to V314 residues) expressed in bacterial expression system assessed as residual binding level at 1 uM by Kinomescan method relative to control.
In data set [13] the target is Ephrin type-A receptor 6 (Homo sapiens) (UniProt Q9UF33). Kind of data set: Binding affinity to wild-type human partial length EPHA6 (Y700 to E1046 residues) expressed in bacterial expression system assessed as residual binding level at 1 uM by Kinomescan method relative to control.
The target in data set [14] is cAMP-dependent protein kinase catalytic subunit PRKX (Homo sapiens) (UniProt P51817). Kind of data set: Binding affinity to wild-type human partial length PRKX (M1 to F358 residues) expressed in bacterial expression system assessed as residual binding level at 1 uM by Kinomescan method relative to control.
Data set [15] has as its target Eukaryotic translation initiation factor 2-alpha kinase 1 (Homo sapiens) (UniProt Q9BQI3). Kind of data set: Binding affinity to wild-type human partial length EIF2AK1 (Q147 to E603 residues) expressed in mammalian expression system assessed as residual binding level at 1 uM by Kinomescan method relative to control.
In data set [16] the target is Protein-tyrosine kinase 6 (Homo sapiens) (UniProt Q13882). Kind of data set: Binding affinity to wild-type human partial length BRK (L166 to T451 residues) expressed in bacterial expression system assessed as residual binding level at 1 uM by Kinomescan method relative to control.
Data set [17] relates to Proto-oncogene tyrosine-protein kinase receptor Ret (Homo sapiens), P07949 [V804M]. Description: Binding affinity to human partial length RET V804M mutant (E713 to D1014 residues) expressed in bacterial expression system assessed as residual binding level at 1 uM by Kinomescan method relative to control. The essentials: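 Kinome-wide selectivity panel run by the KINOMEscan method, with the test compound at a single concentration of 1 μM. Wild-type and mutant kinases were profiled in the same screen.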

The target in data set [18] is Serine/threonine-protein kinase 3 (Homo sapiens) (UniProt Q13188). Kind of data set: Binding affinity to wild-type human partial length MST2 (D17 to E318 residues) expressed in bacterial expression system assessed as residual binding level at 1 uM by Kinomescan method relative to control.
Data set [19] addresses Tyrosine-protein kinase ZAP-70 (Homo sapiens) (UniProt P43403). Description: Binding affinity to wild-type human partial length ZAP70 (D20 to G299 residues) expressed in mammalian expression system assessed as residual binding level at 1 uM by Kinomescan method relative to control.
In data set [20] the target is Cyclin-dependent kinase 7 (Homo sapiens) (UniProt P50613). Description: Binding affinity to wild-type human full length CDK7 (M1 to L344 residues) expressed in mammalian expression system assessed as residual binding level at 1 uM by Kinomescan method relative to control.
In data set [21] the target is Serine/threonine-protein kinase 38-like (Homo sapiens) (UniProt Q9Y2H1). Kind of data set: Binding affinity to wild-type human partial length NDR2 (N34 to E447 residues) expressed in bacterial expression system assessed as residual binding level at 1 uM by Kinomescan method relative to control.
For data set [22], the target named is Ribosomal protein S6 kinase alpha-2 (Homo sapiens) (UniProt Q15349). Kind of data set: Binding affinity to wild-type human partial length C-terminal RSK3 kinase domain 2 (V403 to K700 residues) expressed in bacterial expression system assessed as residual binding level at 1 uM by Kinomescan method relative to control.
Data set [23] addresses Angiopoietin-1 receptor (Homo sapiens) (UniProt Q02763). Description: Binding affinity to wild-type human partial length TIE2 (N804 to T1112 residues) expressed in bacterial expression system assessed as residual binding level at 1 uM by Kinomescan method relative to control.
In data set [24] the target is Testis-specific serine/threonine-protein kinase 1 (Homo sapiens) (UniProt Q9BXA7). Kind of data set: Binding affinity to wild-type human full length TSSK1B (M1 to Q367 residues) expressed in bacterial expression system assessed as residual binding level at 1 uM by Kinomescan method relative to control.

Sequence of Serine/threonine-protein kinase 10 (Homo sapiens) (O94804 whole entry, looked up, the tested form may be a part): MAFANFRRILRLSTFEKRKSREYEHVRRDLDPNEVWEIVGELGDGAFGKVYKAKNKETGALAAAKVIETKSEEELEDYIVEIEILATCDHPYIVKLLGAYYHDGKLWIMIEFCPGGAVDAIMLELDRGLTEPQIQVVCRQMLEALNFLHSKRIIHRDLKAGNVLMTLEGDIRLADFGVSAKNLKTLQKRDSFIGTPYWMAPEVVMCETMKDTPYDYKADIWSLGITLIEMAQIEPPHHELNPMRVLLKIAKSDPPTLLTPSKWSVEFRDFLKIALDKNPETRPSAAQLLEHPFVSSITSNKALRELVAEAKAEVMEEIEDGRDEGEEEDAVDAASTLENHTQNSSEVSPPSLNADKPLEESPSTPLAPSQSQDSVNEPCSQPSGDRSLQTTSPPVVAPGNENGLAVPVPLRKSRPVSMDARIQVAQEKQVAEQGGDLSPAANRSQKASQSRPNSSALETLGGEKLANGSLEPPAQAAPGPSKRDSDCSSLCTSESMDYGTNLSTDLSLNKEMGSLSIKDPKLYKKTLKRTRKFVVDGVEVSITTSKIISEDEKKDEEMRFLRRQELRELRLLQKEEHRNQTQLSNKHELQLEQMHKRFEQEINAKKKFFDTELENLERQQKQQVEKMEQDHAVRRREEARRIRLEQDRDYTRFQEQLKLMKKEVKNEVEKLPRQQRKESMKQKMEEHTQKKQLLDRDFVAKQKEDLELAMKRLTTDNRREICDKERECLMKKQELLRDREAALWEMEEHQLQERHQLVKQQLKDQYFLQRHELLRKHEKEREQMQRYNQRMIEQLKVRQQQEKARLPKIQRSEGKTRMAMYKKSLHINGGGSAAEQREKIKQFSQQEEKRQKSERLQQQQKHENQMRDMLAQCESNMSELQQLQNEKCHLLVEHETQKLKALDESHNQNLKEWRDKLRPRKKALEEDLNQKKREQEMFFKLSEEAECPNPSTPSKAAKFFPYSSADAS
Sequence of cAMP-dependent protein kinase catalytic subunit PRKX (Homo sapiens) (P51817 whole entry, the tested form may be a part): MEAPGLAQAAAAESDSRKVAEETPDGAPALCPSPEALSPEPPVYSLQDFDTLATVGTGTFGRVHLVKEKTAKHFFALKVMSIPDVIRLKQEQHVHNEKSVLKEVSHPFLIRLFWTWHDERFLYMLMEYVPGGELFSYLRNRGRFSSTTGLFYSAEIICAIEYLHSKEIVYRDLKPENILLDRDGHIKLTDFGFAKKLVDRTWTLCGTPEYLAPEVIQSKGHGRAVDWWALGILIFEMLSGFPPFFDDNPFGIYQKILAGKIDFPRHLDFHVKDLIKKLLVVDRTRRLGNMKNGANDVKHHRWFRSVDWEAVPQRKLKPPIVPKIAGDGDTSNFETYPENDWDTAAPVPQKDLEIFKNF
Sequence of Serine/threonine-protein kinase Chk2 (Homo sapiens) (O96017 whole entry, the tested form may be a part): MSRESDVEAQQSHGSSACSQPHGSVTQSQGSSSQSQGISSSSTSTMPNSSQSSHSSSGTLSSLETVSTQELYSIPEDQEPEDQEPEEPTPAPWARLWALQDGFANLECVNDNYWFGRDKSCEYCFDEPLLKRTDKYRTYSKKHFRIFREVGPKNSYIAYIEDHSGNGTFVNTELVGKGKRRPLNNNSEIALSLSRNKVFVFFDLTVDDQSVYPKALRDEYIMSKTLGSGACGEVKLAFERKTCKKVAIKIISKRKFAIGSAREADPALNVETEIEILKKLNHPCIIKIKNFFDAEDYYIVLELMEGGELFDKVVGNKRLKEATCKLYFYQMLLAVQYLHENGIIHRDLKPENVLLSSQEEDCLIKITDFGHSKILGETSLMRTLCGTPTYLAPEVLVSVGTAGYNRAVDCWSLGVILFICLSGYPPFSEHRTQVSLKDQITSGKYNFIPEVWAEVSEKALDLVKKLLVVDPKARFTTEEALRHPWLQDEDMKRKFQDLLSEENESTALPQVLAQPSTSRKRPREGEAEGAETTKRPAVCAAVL
Sequence of Proto-oncogene tyrosine-protein kinase Src (Homo sapiens) (P12931 2-536 limits assumed): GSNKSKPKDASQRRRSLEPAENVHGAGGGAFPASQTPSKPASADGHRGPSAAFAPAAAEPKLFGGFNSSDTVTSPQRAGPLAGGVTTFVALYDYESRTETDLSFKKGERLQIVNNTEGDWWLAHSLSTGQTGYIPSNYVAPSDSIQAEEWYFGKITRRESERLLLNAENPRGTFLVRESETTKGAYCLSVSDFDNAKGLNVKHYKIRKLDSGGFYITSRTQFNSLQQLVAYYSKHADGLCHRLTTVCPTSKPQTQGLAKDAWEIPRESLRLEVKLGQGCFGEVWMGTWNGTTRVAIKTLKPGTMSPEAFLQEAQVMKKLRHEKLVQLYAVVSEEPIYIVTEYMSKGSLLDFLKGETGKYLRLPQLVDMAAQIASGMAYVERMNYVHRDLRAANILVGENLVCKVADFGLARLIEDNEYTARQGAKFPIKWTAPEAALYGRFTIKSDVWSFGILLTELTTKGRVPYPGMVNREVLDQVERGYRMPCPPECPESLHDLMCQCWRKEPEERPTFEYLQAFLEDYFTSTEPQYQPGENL
Sequence of Mast/stem cell growth factor receptor Kit (Homo sapiens) (P10721 whole entry, the tested form may be a part): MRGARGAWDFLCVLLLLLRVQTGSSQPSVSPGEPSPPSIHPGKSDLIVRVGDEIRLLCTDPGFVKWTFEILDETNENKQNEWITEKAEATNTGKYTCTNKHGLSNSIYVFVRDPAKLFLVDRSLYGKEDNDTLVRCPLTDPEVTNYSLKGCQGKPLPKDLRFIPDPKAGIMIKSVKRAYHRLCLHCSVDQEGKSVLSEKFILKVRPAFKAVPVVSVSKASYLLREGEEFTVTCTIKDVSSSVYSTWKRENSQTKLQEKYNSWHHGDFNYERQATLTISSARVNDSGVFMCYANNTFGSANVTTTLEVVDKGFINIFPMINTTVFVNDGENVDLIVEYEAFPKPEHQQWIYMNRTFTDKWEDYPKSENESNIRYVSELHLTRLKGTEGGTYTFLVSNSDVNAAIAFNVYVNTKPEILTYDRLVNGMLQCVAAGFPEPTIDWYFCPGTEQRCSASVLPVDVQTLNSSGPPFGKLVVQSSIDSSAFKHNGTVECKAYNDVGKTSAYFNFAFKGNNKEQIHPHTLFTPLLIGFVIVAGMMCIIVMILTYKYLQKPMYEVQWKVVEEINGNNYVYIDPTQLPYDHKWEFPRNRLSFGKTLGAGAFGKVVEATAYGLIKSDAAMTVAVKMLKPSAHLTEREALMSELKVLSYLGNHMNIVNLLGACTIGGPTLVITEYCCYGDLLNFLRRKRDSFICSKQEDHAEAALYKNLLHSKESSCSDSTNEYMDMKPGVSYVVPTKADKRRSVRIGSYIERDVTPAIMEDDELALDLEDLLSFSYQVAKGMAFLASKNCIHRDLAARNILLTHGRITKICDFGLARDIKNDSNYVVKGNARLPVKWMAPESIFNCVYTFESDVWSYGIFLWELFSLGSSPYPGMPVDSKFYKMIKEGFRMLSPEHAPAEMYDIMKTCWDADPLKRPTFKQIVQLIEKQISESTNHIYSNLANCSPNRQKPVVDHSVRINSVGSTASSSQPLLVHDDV
Sequence of Ribosomal protein S6 kinase alpha-2 (Homo sapiens) (Q15349 whole entry, the tested form may be a part): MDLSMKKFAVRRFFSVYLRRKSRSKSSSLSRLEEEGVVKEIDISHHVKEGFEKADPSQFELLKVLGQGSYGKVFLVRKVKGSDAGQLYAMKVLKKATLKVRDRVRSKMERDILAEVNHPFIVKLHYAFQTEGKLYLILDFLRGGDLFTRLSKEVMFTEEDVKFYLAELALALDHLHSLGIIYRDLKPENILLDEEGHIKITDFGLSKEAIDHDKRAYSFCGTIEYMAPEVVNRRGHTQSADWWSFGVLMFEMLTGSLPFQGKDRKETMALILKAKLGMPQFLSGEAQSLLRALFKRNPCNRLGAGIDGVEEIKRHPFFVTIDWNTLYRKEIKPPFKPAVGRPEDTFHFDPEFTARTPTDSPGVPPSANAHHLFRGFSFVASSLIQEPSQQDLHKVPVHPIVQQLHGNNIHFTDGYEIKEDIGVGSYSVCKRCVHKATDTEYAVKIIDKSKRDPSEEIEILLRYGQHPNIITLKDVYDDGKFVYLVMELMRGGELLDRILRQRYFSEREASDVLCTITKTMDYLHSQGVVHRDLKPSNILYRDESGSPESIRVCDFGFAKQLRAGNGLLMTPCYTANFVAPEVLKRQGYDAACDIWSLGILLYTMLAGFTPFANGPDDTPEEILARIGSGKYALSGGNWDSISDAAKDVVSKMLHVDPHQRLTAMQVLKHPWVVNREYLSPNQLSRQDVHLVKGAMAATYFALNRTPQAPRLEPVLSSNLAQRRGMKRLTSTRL
Sequence of Protein-tyrosine kinase 6 (Homo sapiens) (Q13882 whole entry, looked up, the tested form may be a part): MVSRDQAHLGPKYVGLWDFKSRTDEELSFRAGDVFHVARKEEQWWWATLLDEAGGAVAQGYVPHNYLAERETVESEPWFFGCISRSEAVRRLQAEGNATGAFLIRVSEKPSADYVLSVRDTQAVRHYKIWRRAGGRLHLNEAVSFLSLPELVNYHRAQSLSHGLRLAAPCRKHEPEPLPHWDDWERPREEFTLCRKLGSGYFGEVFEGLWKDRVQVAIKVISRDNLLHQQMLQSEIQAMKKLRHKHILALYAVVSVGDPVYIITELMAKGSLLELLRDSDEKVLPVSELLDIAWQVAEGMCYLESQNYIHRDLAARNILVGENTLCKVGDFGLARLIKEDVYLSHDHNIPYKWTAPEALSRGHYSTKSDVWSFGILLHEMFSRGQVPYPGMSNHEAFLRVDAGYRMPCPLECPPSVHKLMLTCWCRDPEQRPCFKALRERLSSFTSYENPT
Sequence of Serine/threonine-protein kinase NIM1 (Homo sapiens) (Q8IY84 whole entry, the tested form may be a part): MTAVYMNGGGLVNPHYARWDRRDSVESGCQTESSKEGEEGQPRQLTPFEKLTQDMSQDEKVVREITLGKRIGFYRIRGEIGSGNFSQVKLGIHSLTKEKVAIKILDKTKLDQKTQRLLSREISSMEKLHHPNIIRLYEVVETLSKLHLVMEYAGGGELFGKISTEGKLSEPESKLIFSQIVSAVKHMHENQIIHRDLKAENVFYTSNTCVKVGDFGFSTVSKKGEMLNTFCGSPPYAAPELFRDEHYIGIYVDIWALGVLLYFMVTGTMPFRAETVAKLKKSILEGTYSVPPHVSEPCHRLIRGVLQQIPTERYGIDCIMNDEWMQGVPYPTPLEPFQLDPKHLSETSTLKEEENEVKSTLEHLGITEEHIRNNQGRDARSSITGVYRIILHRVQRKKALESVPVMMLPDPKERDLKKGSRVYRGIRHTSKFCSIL

As to `C=CC(=O)Nc1cc(Nc2ncc(Cl)c(Nc3ccccc3S(=O)(=O)C(C)C)n2)c(OC)cc1N(C)CCN(C)C`, the Activity in data set [1] came out at 8.2%; in data set [2], 0%; in data set [3], 100%; in [4] it was 97%; in data set [5] it was 0.35%; in data set [6], 39%. Besides, the Activity amounted to 6.5% in [7]; 99% in data set [8]; 91% in [10]; 34% in [11]; 0% in [12]; 49% in data set [13]. Further, the Activity was determined as 100% in data set [14]; 72% in data set [15]; 0.4% in data set [16]; 15% in data set [17]; 56% in data set [18]; 77% in data set [19]. Further, the Activity in data set [20] worked out at 21%; in data set [21], 54%; in data set [22], 27%; in data set [23], 20%; in data set [24] it was 12%. This molecule also gave a clearance in [9] of 29 mL/min/kg.
